Assay results from ChEMBL document CHEMBL1165943, “Design and synthesis of new anticancer pyrimidines with multiple-kinase inhibitory effect” (Bioorg Med Chem, 2010).
pIC50: −log10 of the molar value.

Key:
MDA-MB-435 [1] = test: Cytotoxicity against human MDA-MB-435 cells assessed as cell growth at 10 uM after 48 hrs by sulforhodamine B assay; type: functional; details: MDA-MB-435, 48 h, read-out: Activity
SW-620 = test: Cytotoxicity against human SW620 cells assessed as cell growth at 10 uM after 48 hrs by sulforhodamine B assay; type: functional; details: SW-620, 48 h, read-out: Activity
UACC-257 [2] = test: Cytotoxicity against human UACC257 cells assessed as cell growth at 1 uM after 48 hrs by sulforhodamine B assay; type: functional; details: UACC-257, 48 h, read-out: Activity
TK-10 [3] = test: Cytotoxicity against human TK10 cells assessed as cell growth at 1 uM after 48 hrs by sulforhodamine B assay; type: functional; details: TK-10, 48 h, read-out: Activity
M14 = test: Cytotoxicity against human M14 cells assessed as cell growth at 10 uM after 48 hrs by sulforhodamine B assay; type: functional; details: M14, 48 h, read-out: Activity
TK-10 [4] = test: Cytotoxicity against human TK10 cells assessed as cell growth at 0.001 uM after 48 hrs by sulforhodamine B assay; type: functional; details: TK-10, 48 h, read-out: Activity
NCI-H522 = test: Cytotoxicity against human NCI-H522 cells assessed as cell growth at 0.001 uM after 48 hrs by sulforhodamine B assay; type: functional; details: NCI-H522, 48 h, read-out: Activity
DU-145 [5] = test: Cytotoxicity against human DU145 cells assessed as cell growth at 1 uM after 48 hrs by sulforhodamine B assay; type: functional; details: DU-145, 48 h, read-out: Activity
UACC-257 [6] = test: Cytotoxicity against human UACC257 cells assessed as cell growth at 0.001 uM after 48 hrs by sulforhodamine B assay; type: functional; details: UACC-257, 48 h, read-out: Activity
LOX IMVI = test: Cytotoxicity against human LOXIMVI cells assessed as cell growth at 0.001 uM after 48 hrs by sulforhodamine B assay; type: functional; details: read-out: Activity
HOP-62 = test: Cytotoxicity against human HOP62 cells assessed as cell growth at 10 uM after 48 hrs by sulforhodamine B assay; type: functional; details: HOP-62, 48 h, read-out: Activity
UO-31 = test: Growth inhibition of human UO31 cells after 48 hrs by sulforhodamine B assay; type: functional, cell-based; details: UO-31, 48 h; for CC50: read-out: LC50 (the source's name)
How it was run: (§1)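 Cells grown in RPMI 1640 with 5% FBS and 2 mM L-glutamine, seeded at 5,000–40,000 cells/well according to doubling time. After 24 h, time-zero plates are TCA-fixed. Five concentrations (10-fold or ½log dilutions, DMSO stocks) are applied for 48 h at 37 °C, 5% CO₂. Cells are TCA-fixed, SRB-stained and read at 515 nm. IC₅₀ is taken from [(Ti−Tz)/(C−Tz)]×100 = 50.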

K562 [7] = test: Cytotoxicity against human K562 cells assessed as cell growth at 10 uM after 48 hrs by sulforhodamine B assay; type: functional; details: K562, 48 h, read-out: Activity
HCT-116 = test: Cytotoxicity against human HCT116 cells assessed as cell growth at 1 uM after 48 hrs by sulforhodamine B assay; type: functional; details: HCT-116, 48 h, read-out: Activity
MDA-MB-435 [8] = test: Cytotoxicity against human MDA-MB-435 cells assessed as cell growth at 0.001 uM after 48 hrs by sulforhodamine B assay; type: functional; details: MDA-MB-435, 48 h, read-out: Activity
SK-MEL-5 [9] = test: Growth inhibition of human SK-MEL-5 cells after 48 hrs by sulforhodamine B assay; type: functional, cell-based; details: for CC50: read-out: LC50 (the source's name); how it was run: as §1
SK-MEL-2 [10] = test: Cytotoxicity against human SK-MEL-2 cells assessed as cell growth at 10 uM after 48 hrs by sulforhodamine B assay; type: functional; details: SK-MEL-2, 48 h, read-out: Activity
ACHN = test: Cytotoxicity against human ACHN cells assessed as cell growth at 0.01 uM after 48 hrs by sulforhodamine B assay; type: functional; details: read-out: Activity
How it was run: (§2)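 Cells grown in RPMI 1640 with 5% FBS and 2 mM L-glutamine, seeded at 5,000–40,000 cells/well by doubling time. Time-zero plates TCA-fixed after 24 h. Five concentrations (10-fold or half-log dilutions from DMSO stock) added; 48 h at 37 °C, 5% CO2. Cold TCA fixation (final 10%, 60 min, 4 °C), 0.4% SRB stain, dye solubilized in 10 mM trizma base, A515.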

SF-295 = test: Cytotoxicity against human SF295 cells assessed as cell growth at 1 uM after 48 hrs by sulforhodamine B assay; type: functional; details: SF-295, 48 h, read-out: Activity
BT-549 [11] = test: Cytotoxicity against human BT549 cells assessed as cell growth at 10 uM after 48 hrs by sulforhodamine B assay; type: functional; details: BT-549, 48 h, read-out: Activity; how it was run: as §2
SK-MEL-2 [12] = test: Cytotoxicity against human SK-MEL-2 cells assessed as cell growth at 100 nM after 48 hrs by sulforhodamine B assay; type: functional; details: SK-MEL-2, 48 h, read-out: Activity
SN12C = test: Cytotoxicity against human SN12C cells assessed as cell growth at 0.001 uM after 48 hrs by sulforhodamine B assay; type: functional; details: read-out: Activity
SK-MEL-2 [13] = test: Cytotoxicity against human SK-MEL-2 cells assessed as cell growth at 0.01 uM after 48 hrs by sulforhodamine B assay; type: functional; details: SK-MEL-2, 48 h, read-out: Activity
MDA-MB-435 [14] = test: Cytotoxicity against human MDA-MB-435 cells assessed as cell growth at 0.01 uM after 48 hrs by sulforhodamine B assay; type: functional; details: MDA-MB-435, 48 h, read-out: Activity
BT-549 [15] = test: Cytotoxicity against human BT549 cells assessed as cell growth at 0.001 uM after 48 hrs by sulforhodamine B assay; type: functional; details: BT-549, 48 h, read-out: Activity; how it was run: as §2
SK-MEL-5 [16] = test: Cytotoxicity against human SK-MEL-5 cells assessed as cell growth at 0.01 uM after 48 hrs by sulforhodamine B assay; type: functional; details: SK-MEL-5, 48 h, read-out: Activity
KM12 = test: Growth inhibition of human KM12 cells after 48 hrs by sulforhodamine B assay; type: functional, cell-based; details: KM12, 48 h; for CC50: read-out: LC50 (the source's name); how it was run: as §1
EKVX = test: Cytotoxicity against human EKVX cells assessed as cell growth at 10 uM after 48 hrs by sulforhodamine B assay; type: functional; details: read-out: Activity
K562 [17] = test: Cytotoxicity against human K562 cells assessed as cell growth at 100 nM after 48 hrs by sulforhodamine B assay; type: functional; details: K562, 48 h, read-out: Activity
UACC-62 = test: Cytotoxicity against human UACC62 cells assessed as cell growth at 10 uM after 48 hrs by sulforhodamine B assay; type: functional; details: UACC-62, 48 h, read-out: Activity
T47D = test: Growth inhibition of human T47D cells after 48 hrs by sulforhodamine B assay; type: functional, cell-based; how it was run: as §1
DU-145 [18] = test: Cytotoxicity against human DU145 cells assessed as cell growth at 0.01 uM after 48 hrs by sulforhodamine B assay; type: functional; details: DU-145, 48 h, read-out: Activity
U-251 = test: Cytotoxicity against human U251 cells assessed as cell growth at 10 uM after 48 hrs by sulforhodamine B assay; type: functional; details: U-251, 48 h, read-out: Activity
COLO 205 = test: Cytotoxicity against human COLO205 cells assessed as cell growth at 1 uM after 48 hrs by sulforhodamine B assay; type: functional; details: COLO 205, 48 h, read-out: Activity; how it was run: as §2

`CC(=O)c1ccccc1-c1ccc(-c2ccnc(NC(=O)Nc3cc(N4CCOCC4)cc(C(F)(F)F)c3)n2)cn1` gave a growth at 10 µM (MDA-MB-435 [1]) of 91%, a growth at 10 µM (SW-620) of 102% and a growth at 1 µM (UACC-257 [2]) of 66%. It also gave a growth at 1 µM (TK-10 [3]) of 32%, a growth at 10 µM (M14) of 86% and a growth at 0.001 µM (TK-10 [4]) of 103%. For the same compound, the growth at 0.001 µM (NCI-H522) was 91%, the growth at 1 µM (DU-145 [5]) was 19% and the growth at 0.001 µM (UACC-257 [6]) was 89%. The growth at 0.001 µM (LOX IMVI) was 104%, the growth at 10 µM (HOP-62) was 19% and the GI50 (UO-31) was > 5.46 µM. For the same compound, the pIC50 (UO-31) was < 4.00, the TGI (UO-31) was > 100 µM and the CC50 (UO-31) was > 100 µM. It also gave a growth at 10 µM (K562 [7]) of 103%, a growth at 1 µM (HCT-116) of 69% and a growth at 0.001 µM (MDA-MB-435 [8]) of 98%. For the same compound, the TGI (SK-MEL-5 [9]; Homo sapiens, SK-MEL-5, 48 h) was > 100 µM, the CC50 (SK-MEL-5 [9]; Homo sapiens, SK-MEL-5, 48 h) was > 100 µM and the IC50 (SK-MEL-5 [9]; sk-mel-5) was “Not Active”. It also gave a growth at 10 µM (SK-MEL-2 [10]) of -9%, a growth at 0.01 µM (ACHN) of 99% and a growth at 1 µM (SF-295) of 48%. It also gave a growth at 10 µM (BT-549 [11]) of 46%, a growth at 0.1 µM (SK-MEL-2 [12]) of 102% and a growth at 0.001 µM (SN12C) of 93%. The growth at 0.01 µM (SK-MEL-2 [13]) was 105%, the growth at 0.01 µM (MDA-MB-435 [14]) was 95% and the growth at 0.001 µM (BT-549 [15]) was 101%. The growth at 0.01 µM (SK-MEL-5 [16]) was 99%, the GI50 (KM12) was > 100 µM and the pIC50 (KM12) was < 4.00. For the same compound, the TGI (KM12) was > 100 µM, the CC50 (KM12) was > 100 µM and the growth at 10 µM (EKVX) was 74%. For the same compound, the growth at 0.1 µM (K562 [17]) was 69%, the growth at 10 µM (UACC-62) was 63% and the GI50 (T47D) was > 100 µM. For the same compound, the pIC50 (T47D) was < 4.00, the LC50 (lethal concentration, 50% net cell kill) (T47D) was > 100 µM and the TGI (T47D) was > 100 µM. The growth at 0.01 µM (DU-145 [18]) was 97%, the growth at 10 µM (U-251) was 39% and the growth at 1 µM (COLO 205) was 106%.
`CC(=O)Nc1cccc(-c2ccc(-c3ccnc(NC(=O)Nc4cc(C(F)(F)F)cc(C(F)(F)F)c4)n3)cn2)c1.Cl` showed a growth at 10 µM (MDA-MB-435 [1]) of -27%, a growth at 10 µM (SW-620) of 41% and a growth at 1 µM (UACC-257 [2]) of -45%. It also gave a growth at 1 µM (TK-10 [3]) of 80%, a growth at 10 µM (M14) of 100% and a growth at 0.001 µM (TK-10 [4]) of 103%. The growth at 0.001 µM (NCI-H522) was 86%, the growth at 1 µM (DU-145 [5]) was 38% and the growth at 0.001 µM (UACC-257 [6]) was 94%. The growth at 0.001 µM (LOX IMVI) was 95%, the growth at 10 µM (HOP-62) was -36% and the GI50 (UO-31) was 5.51 µM. It also gave a pIC50 (UO-31) of 5.26, a TGI (UO-31) of 23.2 µM and a CC50 (UO-31) of 61.7 µM. It also gave a growth at 10 µM (K562 [7]) of 19%, a growth at 1 µM (HCT-116) of -35% and a growth at 0.001 µM (MDA-MB-435 [8]) of 97%. It also gave a GI50 (SK-MEL-5 [9]; Homo sapiens, SK-MEL-5, 48 h) of 1.35 µM, a TGI (SK-MEL-5 [9]; Homo sapiens, SK-MEL-5, 48 h) of 2.64 µM and a pIC50 (SK-MEL-5 [9]; Homo sapiens, SK-MEL-5, 48 h, read-out: IC50) of 5.87. For the same compound, the CC50 (SK-MEL-5 [9]; Homo sapiens, SK-MEL-5, 48 h) was 5.13 µM, the growth at 10 µM (SK-MEL-2 [10]) was -83% and the growth at 0.01 µM (ACHN) was 90%. The growth at 1 µM (SF-295) was -15%, the growth at 10 µM (BT-549 [11]) was -97% and the growth at 0.1 µM (SK-MEL-2 [12]) was 96%. It also gave a growth at 0.001 µM (SN12C) of 94%, a growth at 0.01 µM (SK-MEL-2 [13]) of 94% and a growth at 0.01 µM (MDA-MB-435 [14]) of 97%. It also gave a growth at 0.001 µM (BT-549 [15]) of 100%, a growth at 0.01 µM (SK-MEL-5 [16]) of 91% and a GI50 (KM12) of 2.59 µM. For the same compound, the pIC50 (KM12) was 5.59, the TGI (KM12) was 8.01 µM and the CC50 (KM12) was 27.9 µM. For the same compound, the growth at 10 µM (EKVX) was -7%, the growth at 0.1 µM (K562 [17]) was 69% and the growth at 10 µM (UACC-62) was 100%. The GI50 (T47D) was 0.619 µM, the pIC50 (T47D) was 6.21 and the LC50 (lethal concentration, 50% net cell kill) (T47D) was > 100 µM. For the same compound, the TGI (T47D) was 8.43 µM, the growth at 0.01 µM (DU-145 [18]) was 95% and the growth at 10 µM (U-251) was -96%. The growth at 1 µM (COLO 205) was 52%.
